B1: tRNA (parent)
chain: GUUCCGUUGGCGUAAUGGUAACGCGUCUCCCUCCUAAGGAGAAGACUGCGGGUUCGAGUCCCGUACGGAACG

Variants of: B1
Experiment: yeast fitness, log relative to wild type (ln ratio); higher = fitter; tRNA-Arg(CCU), competitive growth, 37 C, 1 M NaCl
Procedure, shortened: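 BY4742 cells without the chromosomal tRNA-Arg(CCU) gene carried a combinatorial variant library on a HIS3 centromeric plasmid, from two independent transformations. After 4 generations in SC-HIS at 30 °C, pools spent ~6.5 generations (~26.5 h) in SC-HIS 1M NaCl at 37 °C, giving three outputs per input, and 125 bp paired-end Illumina reads counted the variants. Fitness is the natural log of each genotype's generations over the wild type's, with generations taken as OD-scaled log2 output/input frequency weighted by inverse variance across replicates.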

Variant	yeast fitness (ln)
G1A G6A C27U A43C A69G C71U	-0.598
G6U A43C C46U C66U A70G	-0.205
U2C C46U A70G C71U	-0.00238
U2C G6U A43C C46U A70U C71U	-0.125
G1A U2G G6U C27U A43C C46U C66U A69G A70G	-0.476
U2C C27U A43C C66U A69G A70U	-0.439
U2G G6A C66U A69G A70G C71U	-0.161
G6U A43C C46U C66U	-0.258
C27U A43C A69G	-0.0699
G1A C27U C66U	-0.206
G1A U2G A43C C66A A70U	-0.12
G6U C27U C46U A70G	-0.15
U2G G6U A69G	-0.176
G1A G6U A43C C46U C66A A69G A70U	-0.474
U2G G6A C27U C46U A70G C71U	-0.207
U2G G6A A43C C46U C66U A70G	-0.205
U2G G6U C27U A43C C46U C66A A70U C71U	-0.629
C27U C66U A69G	-0.241
G1A G6A C27U C46U C66U A69G A70G	-0.338
U2G G6A C46U C66U A70U	-0.000351
U2G G6A C46U C66U A70G	-0.0322
U2G G6U A43C C46U C66A	-0.205
G1A U2C G6U C66U A70U	-0.153
G6U C27U C46U A69G A70U	-0.292

Variant	yeast fitness (ln)
G6A C27U A70G	-0.148
G6U C27U C46U	-0.174
U2C G6A A70U C71U	-0.0821
U2C A43C A70G	-0.00562
G1A U2G G6U C27U A43C A69G A70G C71U	-0.449
U2C G6U C27U A43C C46U C66A A70U	-0.0786
G1A G6A A43C A69G A70G C71U	-0.248
U2C G6A C46U C66U	0.00338
G1A U2G C27U C46U A70U C71U	-0.0144
G6A C27U A43C C46U	-0.084
U2C C66U A70U	-0.0706
U2G G6U A43C C46U C66A A69G A70U	-0.0302
U2G G6A C27U A43C C66A A70U C71U	-0.473
G1A G6A A43C C46U A69G A70G	-0.251
G1A U2G G6U A43C C46U C66U C71U	-0.371
G1A G6U C46U C66U A69G C71U	-0.814
U2G C27U A43C C46U A69G A70U C71U	-0.295
G1A U2G G6U C27U A69G A70U	-0.362
G6A C27U C66U A69G A70U	-0.214
G1A U2G G6U A70U C71U	-0.22
G1A U2G C66A C71U	-0.0937
A43C C46U A69G A70U	-0.133
G1A U2G G6U A43C A69G A70U	-0.456
U2C G6A C46U A70G	0.00625

Variant	yeast fitness (ln)
G1A G6U A70U	-0.156
G1A G6U C27U C66A A69G C71U	-0.388
C46U C66U A69G C71U	-0.396
U2C G6U A43C C46U	-0.0413
U2G G6A C27U	-0.0425
U2C G6A C27U A43C C66A A70G C71U	-0.0895
U2C C66A A70G	-0.11
G1A A43C C46U C66A A69G A70G C71U	-0.191
G1A G6U C27U A43C C66U A69G C71U	-0.258
U2G G6A C46U A69G A70G C71U	-0.154
G1A U2G C27U C66A A69G A70U	-0.187
C46U C66U C71U	-0.0591
G6A C46U C66A A70U C71U	-0.211
U2C A43C C46U C66U A70U	-0.0497
G1A U2G C27U A43C C66A A70U C71U	-0.499
U2G G6A C46U C66A A69G A70G C71U	-0.193
U2C G6U C27U A43C C46U A69G A70U	-0.126
G1A G6A C46U C66A A70U C71U	-0.15
G1A G6A C27U A43C C66U A69G A70G C71U	-0.487
G1A G6U C27U A43C C46U A69G C71U	-0.328
U2G G6A C27U C46U C66A	-0.0567
G1A U2C C71U	-0.00448
G6A C27U A43C C46U C66A A69G A70U C71U	-0.471
G6U A43C C66A	-0.0198

Variant	yeast fitness (ln)
G1A C27U C66A A70U C71U	-0.243
C27U A43C A70G	-0.0631
G1A U2G G6A A43C C46U A69G C71U	-0.206
U2G C27U C46U C66U A70G C71U	-0.175
G1A U2C A43C C46U A69G A70U	-0.0156
U2C	0.0175
G6A C27U A43C C46U A69G	-0.166
U2G C27U A43C C71U	-0.157
G1A G6U A43C C46U A70G	-0.201
G1A G6U C46U C66U A69G A70U C71U	-0.441
G1A U2G G6U C27U A69G A70U C71U	-0.404
U2C C27U A43C C66A A70G	-0.0848
G1A G6U A43C C46U A70U C71U	-0.297
U2G G6U C27U A43C C66U A69G A70U	-0.466
G1A A43C C66U A70G	-0.236
C66U A69G A70G	-0.0718
U2G G6A A43C C66U A69G A70U C71U	-0.407
G1A U2G G6U C27U C66U A70G C71U	-0.325
G6A C27U A43C C66U A70G C71U	-0.302
U2G G6U C46U A69G	-0.157
U2C G6A C27U A43C C46U A70G C71U	-0.0979
A70U C71U	-0.0899
U2G G6A C66U A70U C71U	-0.0405
G1A C27U A70U	-0.112

Variant	yeast fitness (ln)
G1A C27U C46U A70U	-0.088
U2G G6A A43C C46U C66U A69G C71U	-0.303
G1A U2C G6A C27U A70U C71U	-0.109
U2G G6U C27U C46U C66A A70U C71U	-0.143
G1A U2C G6A A43C C46U C71U	-0.0914
G6A C27U A43C C66U C71U	-0.264
G1A U2C G6U C46U C66A	-0.141
G6U C27U C66A A69G A70U	-0.213
G6U C27U C66A A69G A70G	-0.35
G1A G6U A69G A70G	-0.198
G1A G6U C27U A43C C66U A69G A70U C71U	-0.435
G1A U2C G6A C27U C46U A69G A70G C71U	-0.489
G1A G6A A43C	-0.204
U2C G6U C27U A43C C46U C66A	0.00284
U2G G6U C27U A43C C46U C71U	-0.197
U2C C66U A69G A70U	-0.0622
U2C A43C C46U A69G	-0.182
G1A G6U C27U A43C C66U A69G A70G	-0.51
U2C C27U C46U C66U A69G A70U C71U	-0.411
G6A C27U C66U A70U	-0.188
U2C G6U A43C C46U C66U A69G A70U C71U	-0.471
G1A U2C G6A C46U A70G	-0.179
U2C G6A C27U C66U A70U	-0.203
G1A C27U C46U C66U A69G C71U	-0.311

Variant	yeast fitness (ln)
G1A U2G C46U A70U C71U	0.00364
G1A G6U C66A A70G C71U	-0.0373
U2G A43C A69G A70G C71U	-0.168
G1A U2C G6U A43C	-0.116
G1A U2G G6U C27U C46U C66U A69G C71U	-0.434
G1A G6U C27U A43C C46U C66U C71U	-0.364
G6U C27U A43C C66U A70U C71U	-0.372
U2C G6A C27U A43C C46U A69G A70U C71U	-0.359
G1A U2C G6A C27U A43C C46U A69G A70U	-0.132
U2C G6A A43C A70U	-0.0469
U2C G6A C66U	0.00772
G1A U2G C27U C46U A70G	-0.144
G1A U2C G6U C66U A69G A70G	-0.362
G1A C66A	0.0139
U2C A43C C46U A70U C71U	-0.0761
G1A G6U C46U A70G	-0.173
G1A U2G G6A C46U C71U	-0.247
G1A G6U C27U A69G A70U C71U	-0.505
C66A	-0.00943
G1A U2G G6A C46U C66U A69G A70U C71U	-0.141
G6U C27U C46U C66A A69G C71U	-0.507
G1A U2C G6U C27U C66U A69G A70U	-0.245
G1A U2C G6U C27U A43C C46U A70U C71U	-0.177
G1A U2G G6U A43C C46U C66A C71U	-0.234

Variant	yeast fitness (ln)
G1A U2G C27U A43C C66A A70U	-0.195
G1A U2C G6U C27U C66A A70G C71U	-0.0489
G1A G6U C66A A70U	-0.0574
G1A G6A C27U C46U C66A A70G	-0.285
G1A U2C A43C A70U C71U	-0.278
G6U A43C C66A A70G	-0.0733
G1A U2G C27U A43C A69G A70G	-0.263
G1A U2G C27U A43C A69G A70U	-0.281
G6U A43C	-0.132
G1A U2G G6A C27U A43C C66U	-0.348
U2G G6A C46U A69G A70U	-0.21
G1A U2C G6U C27U C46U A69G A70G	-0.176
G1A G6A C27U C66U A69G C71U	-0.321
G6U C27U A43C C66A A69G C71U	-0.333
C27U A70U	-0.042
U2G G6U C27U A43C C66U C71U	-0.381
U2C C27U C66U A70U	-0.113
G1A U2G G6A A43C C46U A70G C71U	-0.202
G1A U2G G6U A43C C66A A70G C71U	-0.301
G6U A43C C66A A69G A70G	-0.373
A43C C66A A70G C71U	-0.105
G1A C27U C46U C66A A69G A70U C71U	-0.411
U2C G6U C27U C46U C66A	-0.267
